Calls of active or inactive are those of the source. No cut-off for these calls is given here.
How the values were obtained:
[1] = target: T1, Free fatty acid receptor 1 (Homo sapiens, UniProt O14842); assay: Agonist activity at human FFA1 receptor expressed in CHO cells assessed as Ca2+ influx at 100 nM by FLIPR assay; assay type: functional, cell-based
In short: (§1)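 Human FFA1 stably expressed in CHO cells, seeded at 15K/well and grown 16 h at 37 °C, 5% CO2. Cells loaded 1 h at 37 °C with Fluo 4-AM (2.5 µg/mL), 2.5 mmol/L probenecid and 0.1% fatty acid-free BSA. Single screening concentration as listed. Ca2+ flux read on FLIPR Tetra and expressed as % of the 10 µM γ-linolenic acid response after vehicle subtraction. Mean of three independent experiments.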

[2] = target: T1, Free fatty acid receptor 1; assay: Agonist activity at human FFA1 receptor expressed in CHO cells assessed as Ca2+ influx at 300 nM by FLIPR assay; assay type: functional, cell-based; in short: as §1
Mus musculus [3] = assay: Antidiabetic activity in overnight fasted ICR mouse assessed as decrease in blood glucose level at 20 mg/kg, po administered 30 mins prior to glucose challenge measured after 15 to 120 mins by OGTT method; assay type: functional, organism-based
In short: (§2)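 Male ICR mice, 10 weeks old, 18-22 g, fasted overnight (12 h), n = 6 per group. Single oral dose in 0.5% CMC-Na vehicle (10 mL/kg), […] for the reference compound (20 mg/kg) and for the test compounds. Oral glucose load (30%, 3 g/kg) given 30 min later. Tail blood glucose measured by test strip at -30, 0, 15, 30, 45, 60 and 120 min. AUC0-2h also derived. Mean ± SEM.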

Mus musculus [4] = assay: Hepatotoxicity in ICR mouse assessed as alanine aminotransferase levels in serum at 20 mg/kg qd administered through oral gavage for 30 days (reference value: 35 +/- 4.3 IU/L); assay type: toxicity, organism-based; conditions: in vivo, 720 h
Mus musculus [5] = assay: Hepatotoxicity in ICR mouse assessed as aspartate aminotransferase levels in serum at 20 mg/kg qd administered through oral gavage for 30 days (reference value: 133.1 +/- 13.1 IU/L); assay type: toxicity, organism-based; conditions: in vivo, 720 h
Mus musculus [6] = assay: Antihyperglycemic activity in overnight fasted STZ-induced type 2 dibetic C57BL/6 mouse assessed as decrease in blood glucose level at 20 mg/kg, po administered 30 mins prior to glucose challenge measured after 15 to 120 mins by OGTT method; assay type: functional, organism-based
In short: (§3)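 Male C57BL/6 mice fed a 45%-fat diet for 4 weeks, given STZ i.p. (80 mg/kg), then high-fat diet for 4 more weeks. Fasting glucose of 11.1 mmol/L or higher taken as diabetic. After a 12 h fast, n = 6 per group, with a normal-mouse control group. Oral dose in 0.5% CMC-Na, then oral glucose (20%, 2 g/kg) 30 min later. Strip glucose at -30 to 120 min.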

Mus musculus [7] = assay: Hepatotoxicity in ICR mouse assessed as total bilirubin levels in serum at 20 mg/kg qd administered through oral gavage for 30 days (reference value: 4.1 +/- 0.4 IU/L); assay type: toxicity, organism-based; conditions: in vivo, 720 h
[8] = target: T1, Free fatty acid receptor 1; assay: Agonist activity at human FFA1 receptor expressed in CHO cells assessed as Ca2+ influx by FLIPR assay; assay type: functional, cell-based
In short: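 Ca2+ flux assay in CHO cells stably expressing human FFA1: seeded at 15K/well and grown 16 h, then Fluo 4-AM loaded 1 h at 37 °C with probenecid and fatty acid-free BSA. Compounds tested at various concentrations. Response normalized to vehicle (0%) and 10 µM γ-linolenic acid (100%). EC50 from concentration–response fitting, mean of three determinations.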

Mus musculus [9] = assay: Antidiabetic activity in overnight fasted ICR mouse assessed as decrease in blood glucose level at […], po administered 30 mins prior to glucose challenge measured after 15 to 120 mins by OGTT method; assay type: functional, organism-based; conditions: 38 umol/kg; in short: as §2
Mus musculus [10] = assay: Antidiabetic activity in overnight fasted ICR mouse assessed as decrease in plasma glucose AUC at […], po administered 30 mins prior to glucose challenge measured after 15 to 120 mins by OGTT method; assay type: functional, organism-based; in short: as §2
Mus musculus [11] = assay: Toxicity in overnight fasted ICR mouse assessed as hypoglycemic effect at 15 mg/kg, po after 30 to 120 mins […]; assay type: organism-based; conditions: in vivo
In short: (§4)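 Fasting hypoglycemia test without a glucose load: male ICR mice, 10 weeks old, fasted overnight, 3 groups of n = 6. Single oral dose of 60 mg/kg test compound, 15 mg/kg glibenclamide or 0.5% CMC-Na vehicle. Tail-vein blood glucose measured by test strip at 0, 30, 60, 90, 120 and 180 min. Mean ± SEM.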

Mus musculus [12] = assay: Antidiabetic activity in overnight fasted po dosed ICR mouse assessed as decrease in blood glucose level administered 30 mins prior to glucose challenge measured after 15 to 120 mins by OGTT method; assay type: functional, organism-based; in short: as §2
Mus musculus [13] = assay: Antidiabetic activity in overnight fasted ICR mouse assessed as decrease in blood glucose level at 60 mg/kg, po administered 30 mins prior to glucose challenge measured after 60 mins by OGTT method; assay type: functional, organism-based
In short: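 Dose–response OGTT in male ICR mice, 10 weeks old, fasted 12 h, 5 groups of n = 6. Oral doses of 10, 30 or 60 mg/kg, or reference at 20 mg/kg, in 0.5% CMC-Na. Glucose (30%, 3 g/kg) given orally 30 min after dosing. Tail-blood glucose read by test strip at -30, 0, 15, 30, 45, 60 and 120 min. Mean ± SEM.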

Mus musculus [14] = assay: Hepatotoxicity in ICR mouse assessed as alanine aminotransferase levels in serum at 30 mg/kg qd administered through oral gavage for 30 days (reference value: 35 +/- 4.3 IU/L); assay type: toxicity, organism-based; conditions: in vivo, 720 h
Mus musculus [15] = assay: Hepatotoxicity in ICR mouse assessed as aspartate aminotransferase levels in serum at 30 mg/kg qd administered through oral gavage for 30 days (reference value: 133.1 +/- 13.1 IU/L); assay type: toxicity, organism-based; conditions: in vivo, 720 h
Mus musculus [16] = assay: Toxicity in overnight fasted ICR mouse assessed as hypoglycemic effect at 60 mg/kg, po after 30 to 120 mins […]; assay type: organism-based; conditions: in vivo; in short: as §4
Mus musculus [17] = assay: Antihyperglycemic activity in overnight fasted STZ-induced type 2 dibetic C57BL/6 mouse assessed as decrease in blood glucose level at 30 mg/kg, po administered 30 mins prior to glucose challenge measured after 15 to 120 mins by OGTT method; assay type: functional, organism-based; in short: as §3
Mus musculus [18] = assay: Hepatotoxicity in ICR mouse assessed as total bilirubin levels in serum at 30 mg/kg qd administered through oral gavage for 30 days (reference value: 4.1 +/- 0.4 IU/L); assay type: toxicity, organism-based; conditions: in vivo, 720 h

T1 sequence (O14842 whole entry): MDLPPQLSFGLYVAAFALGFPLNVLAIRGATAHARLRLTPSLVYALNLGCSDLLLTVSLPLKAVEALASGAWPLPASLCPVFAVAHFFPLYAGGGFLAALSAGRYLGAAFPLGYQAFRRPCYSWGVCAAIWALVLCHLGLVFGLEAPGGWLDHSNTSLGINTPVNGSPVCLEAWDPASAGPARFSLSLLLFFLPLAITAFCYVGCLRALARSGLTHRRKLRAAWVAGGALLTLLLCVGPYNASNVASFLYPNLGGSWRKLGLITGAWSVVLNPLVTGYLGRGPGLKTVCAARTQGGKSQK

| SMILES | Activity [1] [%] | Activity [2] [%] | further results |
| --- | --- | --- | --- |
| Cc1nc(-c2ccccc2Cl)sc1COc1ccc2c(c1)OCC2CC(=O)O (stereo not drawn) | 12.4 | – | – |
| COc1cc(OC)cc(-c2nc(C)c(COc3ccc4c(c3)OCC4CC(=O)O)s2)c1 (stereo not drawn) | 17.5 | – | – |
| O=C(O)CC1COc2cc(OCc3ncc(-c4ccccc4)s3)ccc21 (stereo not drawn) | 5.26 | 19.8 | – |
| Cc1nc(-c2ccccc2F)sc1COc1ccc2c(c1)OCC2CC(=O)O (stereo not drawn) | 25.8 | – | – |
| Cc1cc(OCCCS(C)(=O)=O)cc(C)c1-c1cccc(COc2ccc3c(c2)OC[C@H]3CC(=O)O)c1 [FASIGLIFAM] | – | – | Activity (Mus musculus [3]): Active; Activity (Mus musculus [4]): 48.3 IU/L; Activity (Mus musculus [5]): 181.1 IU/L; Activity (Mus musculus [6]): Active; Activity (Mus musculus [7]): 4 IU/L |
| COc1ccc(-c2nc(C)c(COc3ccc4c(c3)OCC4CC(=O)O)s2)cc1 (stereo not drawn) | 46.8 | – | EC50 [8]: 0.123 µM |
| O=C(O)CC1COc2cc(OCc3nnc(-c4ccccc4)o3)ccc21 (stereo not drawn) | 1.54 | 6.31 | – |
| COc1cc(-c2nc(C)c(COc3ccc4c(c3)OCC4CC(=O)O)s2)cc(OC)c1OC (stereo not drawn) | 7.47 | – | – |
| O=C(O)CC1COc2cc(OCc3nc(-c4ccccc4)cs3)ccc21 (stereo not drawn) | 0.16 | 0.23 | – |
| Cc1nc(-c2ccccc2)sc1COc1ccc2c(c1)OCC2CC(=O)O (stereo not drawn) | 54.8 | 67.4 | Activity (Mus musculus [9]): Active |
| O=C(O)CC1COc2cc(OCc3nnc(-c4ccccc4)s3)ccc21 (stereo not drawn) | 3.36 | 13.7 | – |
| Cc1nc(-c2cccc3ccccc23)sc1COc1ccc2c(c1)OCC2CC(=O)O (stereo not drawn) | 8.53 | – | – |
| Cc1nc(-c2cccc(Cl)c2)sc1COc1ccc2c(c1)OCC2CC(=O)O (stereo not drawn) | 43 | – | EC50 [8]: 0.138 µM |
| Cc1nc(-c2ccsc2)sc1COc1ccc2c(c1)OCC2CC(=O)O (stereo not drawn) | 56.5 | – | Activity (Mus musculus [9]): Active; EC50 [8]: 0.0685 µM |
| Cc1nc(-c2ccc(Cl)s2)sc1COc1ccc2c(c1)OCC2CC(=O)O (stereo not drawn) | 8.34 | – | – |
| Cc1ccc(-c2nc(C)c(COc3ccc4c(c3)OCC4CC(=O)O)s2)cc1 (stereo not drawn) | 54.9 | – | Activity (Mus musculus [9]): Active; EC50 [8]: 0.0735 µM; Activity (Mus musculus [10]): Active |
| COc1ccc(Cl)cc1C(=O)NCCc1ccc(S(=O)(=O)NC(=O)NC2CCCCC2)cc1 [GLYBURIDE] | – | – | Activity (Mus musculus [11]): Toxic |

| SMILES | Activity [1] [%] | Activity [2] [%] | further results |
| --- | --- | --- | --- |
| O=C(O)CC1COc2cc(OCc3cc(-c4ccccc4)on3)ccc21 (stereo not drawn) | 0.84 | 1.67 | – |
| Cc1nc(-c2cccc(C(F)(F)F)c2)sc1COc1ccc2c(c1)OCC2CC(=O)O (stereo not drawn) | 35.7 | – | – |
| Cc1nc(-c2cc3ccccc3o2)sc1COc1ccc2c(c1)OCC2CC(=O)O (stereo not drawn) | 14.8 | – | – |
| Cc1nc(-c2ccccc2C(F)(F)F)sc1COc1ccc2c(c1)OCC2CC(=O)O (stereo not drawn) | 7.76 | – | – |
| Cc1nc(-c2ccc(F)cc2)sc1COc1ccc2c(c1)OCC2CC(=O)O (stereo not drawn) | 61.6 | – | Activity (Mus musculus [12]): Dose-dependent effect; Activity (Mus musculus [13]): Active; Activity (Mus musculus [9]): Active; Activity (Mus musculus [14]): 37.5 IU/L; Activity (Mus musculus [15]): 141.8 IU/L; EC50 [8]: 0.0487 µM; Activity (Mus musculus [10]): Active; Activity (Mus musculus [16]): Non-toxic; Activity (Mus musculus [17]): Active; Activity (Mus musculus [18]): 4 IU/L |
| Cc1nc(-c2ccc(C(F)(F)F)cc2)sc1COc1ccc2c(c1)OCC2CC(=O)O (stereo not drawn) | 50.4 | – | EC50 [8]: 0.0967 µM |
| Cc1nc(-c2ccccc2)oc1COc1ccc2c(c1)OCC2CC(=O)O (stereo not drawn) | 7.15 | 21.2 | – |
| Cc1cccc(-c2nc(C)c(COc3ccc4c(c3)OCC4CC(=O)O)s2)c1 (stereo not drawn) | 47.2 | – | EC50 [8]: 0.119 µM |
| O=C(O)CC1COc2cc(OCc3csc(-c4ccccc4)n3)ccc21 (stereo not drawn) | 0.15 | 5.67 | – |
| Cc1nc(-c2cccs2)sc1COc1ccc2c(c1)OCC2CC(=O)O (stereo not drawn) | 35.1 | – | – |
| Cc1nc(-c2cccc(F)c2)sc1COc1ccc2c(c1)OCC2CC(=O)O (stereo not drawn) | 56.9 | – | Activity (Mus musculus [9]): Active; EC50 [8]: 0.0648 µM; Activity (Mus musculus [10]): Active |
| O=C(O)CC1COc2cc(OCc3cn(-c4ccccc4)nn3)ccc21 (stereo not drawn) | – | 0.89 | – |
| Cc1ccccc1-c1nc(C)c(COc2ccc3c(c2)OCC3CC(=O)O)s1 (stereo not drawn) | 10.7 | – | – |
| O=C(O)CC1COc2cc(OCc3ncc(-c4ccccc4)o3)ccc21 (stereo not drawn) | 2.34 | 10.2 | – |
| Cc1nc(-c2ccc(Cl)cc2)sc1COc1ccc2c(c1)OCC2CC(=O)O (stereo not drawn) | 53.4 | – | Activity (Mus musculus [9]): Active; EC50 [8]: 0.0856 µM; Activity (Mus musculus [10]): Active |
| Cc1cc(COc2ccc3c(c2)OCC3CC(=O)O)nn1-c1ccccc1 (stereo not drawn) | 0.98 | 1.23 | – |

Reference: ChEMBL document CHEMBL3779858, “Design, synthesis and Structure-activity relationship studies of new thiazole-based free fatty acid receptor 1 agonists for the treatment of type 2 diabetes” (Eur J Med Chem, 2016)
